Test results taken from ChEMBL document CHEMBL1132904, “'Double-Drugs'--a new class of prodrug form of an HIV protease inhibitor conjugated with a reverse transcriptase inhibitor by a spontaneously cleavable linker” (Bioorg Med Chem Lett, 2000).
Converted amounts (≈) assume the structure as drawn. The source made the active and inactive calls. No cut-off for these calls is given here.

Assays:
MOLT-4 = experiment: Compound was evaluated for anti-HIV activity against HIV-1Lal inoculated with Molt-4 cells; type: functional, cell-based; settings: Homo sapiens
In short: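 HIV-1 LAI (100 TCID50) was inoculated together with 4-fold serial dilutions of compound onto Molt-4 cells at 5000 cells/well. Cultures were kept 7 days. Surviving cells were quantified by WST-8 assay, and EC50 was calculated from the ratios of surviving cells.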

[1] = molecular target: Human immunodeficiency virus type 1 protease (Human immunodeficiency virus 1, UniProt Q72874); experiment: Inhibitory activity against HIV-1 IIIB/CEM-SS protease
[2] = Water solubility by RP-HPLC; type: ADME
In short: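 Aliquots of compound solutions were injected onto HPLC. Dissolved concentration was determined by comparison of peak area.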

[3] = tested on: Human immunodeficiency virus 1; experiment: Relative potency of compound to that of AZT was determined
[4] = molecular target: Human immunodeficiency virus type 1 protease (Human immunodeficiency virus 1) (UniProt Q72874); experiment: Compound was evaluated for the percentage inhibition of HIV protease at 5 uM
[5] = molecular target: Human immunodeficiency virus type 1 protease (Human immunodeficiency virus 1) (UniProt Q72874); experiment: Inhibitory activity against HIV protease; Active
[6] = Therapeutic index was determined; settings: read-out: Therapeutic index

EC50 (MOLT-4) [nM] | Activity [5] | SMILES | other results
92 |  | Cc1cccc(C)c1OCC(=O)N[C@@H](Cc1ccccc1)[C@H](O)C(=O)N1CSC(C)(C)[C@H]1C(=O)NC(C)(C)C | 
 |  | Cc1cccc(C)c1OCC(=O)N[C@@H](Cc1ccccc1)[C@H](OC(=O)CCC(=O)OCC1OC(n2cc(C)c(=O)[nH]c2=O)CC1N=[N+]=[N-])C(=O)N1CSC(C)(C)[C@H]1C(=O)NC(C)(C)C (stereo partly drawn) | EC50 [1]: 189 nM
3.4 |  | Cc1cccc(C)c1OCC(=O)N[C@@H](Cc1ccccc1)[C@H](OC(=O)CCCC(=O)NCCC(=O)OCC1OC(n2cc(C)c(=O)[nH]c2=O)CC1N=[N+]=[N-])C(=O)N1CSC(C)(C)[C@H]1C(=O)NC(C)(C)C (stereo partly drawn) | solubility [2]: 235 µg/mL (≈ 237 µM); Relative potency [3]: 1.8; inhibition [4]: 12%
 | Active | CC(C)(C)NC(=O)[C@H]1N(C(=O)[C@@H](O)[C@H](Cc2ccccc2)NC(=O)CC(C)(C)C(=O)O)CSC1(C)C | 
 | Active | Cc1cccc(C)c1OCC(=O)N[C@@H](Cc1ccccc1)[C@H](OC(=O)CCC(=O)O)C(=O)N1CSC(C)(C)[C@H]1C(=O)NC(C)(C)C | 
 | Active | Cc1cccc(C)c1OCC(=O)N[C@@H](Cc1ccccc1)[C@H](OC(=O)CCCC(=O)O)C(=O)N1CSC(C)(C)[C@H]1C(=O)NC(C)(C)C | 
 | Active | Cc1ccccc1CNC(=O)[C@H]1N(C(=O)[C@@H](O)[C@H](Cc2ccccc2)NC(=O)CC(C)(C)C(=O)O)CSC1(C)C | 
 | Active | Cc1ccccc1CNC(=O)[C@H]1N(C(=O)[C@H](O)[C@@H](Cc2ccccc2)NC(=O)CC(C)(C)C(=O)OCC2OC(n3cc(C)c(=O)[nH]c3=O)CC2N=[N+]=[N-])CSC1(C)C (stereo partly drawn) | 
 | Active | Cc1cn(C2CC(N=[N+]=[N-])C(COC(=O)C(C)(C)CC(=O)N[C@H](Cc3ccccc3)[C@@H](O)C(=O)N3CSC(C)(C)[C@H]3C(=O)NC(C)(C)C)O2)c(=O)[nH]c1=O (stereo partly drawn) | 
 | Active | Cc1cn(C2CC(N=[N+]=[N-])C(COC(=O)CCN)O2)c(=O)[nH]c1=O (stereo not drawn) | 
 | Active | Cc1cn(C2CC(N=[N+]=[N-])C(COC(=O)CN)O2)c(=O)[nH]c1=O (stereo not drawn) | 
5.3 |  | Cc1cccc(C)c1OCC(=O)N[C@@H](Cc1ccccc1)[C@H](OC(=O)CCC(=O)NCC(=O)OCC1OC(n2cc(C)c(=O)[nH]c2=O)CC1N=[N+]=[N-])C(=O)N1CSC(C)(C)[C@H]1C(=O)NC(C)(C)C (stereo partly drawn) [KNI-1038] | solubility [2]: 290 µg/mL (≈ 301 µM); Relative potency [3]: 1.2; inhibition [4]: 37%
0.1 |  | Cc1cccc(C)c1OCC(=O)N[C@@H](Cc1ccccc1)[C@H](OC(=O)CCCC(=O)NCC(=O)OCC1OC(n2cc(C)c(=O)[nH]c2=O)CC1N=[N+]=[N-])C(=O)N1CSC(C)(C)[C@H]1C(=O)NC(C)(C)C (stereo partly drawn) [KNI-1039] | solubility [2]: 371 µg/mL (≈ 380 µM); Relative potency [3]: 62; selectivity ratio [6]: > 2000; inhibition [4]: 55%
1 |  | Cc1cccc(C)c1OCC(=O)N[C@@H](Cc1ccccc1)[C@H](OC(=O)CCC(=O)NCCC(=O)OCC1OC(n2cc(C)c(=O)[nH]c2=O)CC1N=[N+]=[N-])C(=O)N1CSC(C)(C)[C@H]1C(=O)NC(C)(C)C (stereo partly drawn) [KNI-1046] | solubility [2]: 373 µg/mL (≈ 382 µM); Relative potency [3]: 6.2; inhibition [4]: 7%
6.2 |  | Cc1cn([C@H]2C[C@H](N=[N+]=[N-])[C@@H](CO)O2)c(=O)[nH]c1=O [ZIDOVUDINE] | 
